Laboratory results: ChEMBL document CHEMBL4513216, “Probing the Open Global Health Chemical Diversity Library for Multistage-Active Starting Points for Next-Generation Antimalarials” (ACS Infect Dis, 2020)

Test: Toxicity liver stage against HepG2, at 10uM
Type: cell-based
Design: test concentration 10 uM, cell line HepG2-A16-CD81EGFP
Conditions: human, HepG2-A16-CD81EGFP cells; read-out: INHIBITION
Outline: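 Uninfected HepG2-A16-CD81EGFP cells, 3 × 10^3 per well, 1536-well, plated on prespotted compound at 10 μM final, parasite-free screening media added to match infected plates; puromycin 10 μM positive, DMSO 0.5% negative; run in parallel with 48 h PbLuc assay at 37 °C, 5% CO2; viability by CellTiter-Glo luminescence, normalized to controls.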

SMILES	cytotoxicity at 10 µM [%]
CC1(C)[C@H](Cc2cc(CN3CCCCC3)on2)C[C@@H]1NS(C)(=O)=O	1.12
COC(=O)[C@@H]1CN(C(=O)Nc2ccccc2)CCN1C(C)=O	4.23
O=C(NCCCc1ccco1)c1cnc(N2CCOCC2)nc1	11
O=C1CC(c2cccnc2)c2c(c(C(=O)O)cn2-c2cccc(F)c2)N1 (configuration not stated)	-0.585
O=C(NCCC(O)c1cccs1)c1ccc(Br)o1 (configuration not stated)	-15.2
COc1ccccc1C(=O)Nc1nc2c(s1)CN(S(=O)(=O)C1CC1)CC2	-11.7
O=C(NCCOc1ccccc1)NCC(O)c1cccs1 (configuration not stated)	-7.83
Cn1nnc2c(N3CC(C(=O)NCCC4=CCCCC4)C3)ncnc21	8.41
O=C(C1CCOCC1)N1CCC2(CCNCC2)C1	3.41
Cn1nc(CN2CCCC2)c2c1CN(C(=O)c1ccc[nH]1)CC2	6.86
CN(Cc1cccnc1)C1CC2(CCN(C(=O)c3cscn3)CC2)C1	1.02
Cn1c(C(=O)NC2CCCC2)nc2c1CCN(Cc1ccccc1)C2	10.3
CC(NC(=O)OC(C)(C)C)c1nnc(S(=O)(=O)Cc2ccc(Cl)cc2)o1 (configuration not stated)	-8.92
CC(C)Sc1nnc(CCNC(=O)OC(C)(C)C)o1	14.3
CCNC(=O)c1nnn(Cc2ccccc2)c1OC	4.62
COc1ccc(C(C)N(C)Cc2c(C(C)(C)C)[nH]c3ncccc23)cc1 (configuration not stated)	-0.0612
CC(=O)NC1Cc2ccc(S(=O)(=O)NCCNc3ccccn3)cc2C1 (configuration not stated)	0.126
CC(C)c1ccc(CN[C@@H]2COC[C@H]2c2ccc(F)cc2)cc1	-7.52
CN(C)c1ccc(CC2CCN(c3cnccn3)CC2)nn1	2.29
CC(C)OC(=O)[C@@H]1CCN(C(=O)c2ccccn2)[C@@H]1c1ccc(F)cc1	4.81
Cc1n[nH]c(C)c1CCC(=O)N[C@@H]1CCC[C@@H](Oc2ccccc2)[C@@H]1O	3.01

SMILES	cytotoxicity at 10 µM [%]
CN1CCN(C(=O)C2CCN(c3cccnn3)C2)CC1 (configuration not stated)	-32.4
CC(C)N(Cc1ccccc1)C(=O)c1cc(C2CCCN2C)ccn1 (configuration not stated)	-18.7
Cc1ncc(CNC(=O)Cc2ccsc2)c(C2CCCN2C)n1 (configuration not stated)	-1.25
Cc1nnc2n1CCN(C(=O)c1ccc(Cn3cccc3)cc1)C2	-2.4
CS(=O)(=O)C1(CNCc2cccc(-n3cccn3)c2)CCOCC1	-141
CC(C)CN(C(=O)Nc1cccnc1)C1CC1	-11.3
Cc1cc(C(=O)NC(C)CC(=O)c2cccs2)n(C)n1 (configuration not stated)	-0.0944
O=C(NCc1nncn1C1CC1)c1ccccc1Oc1cccnc1	-4.97
COc1ncccc1CNCc1c(C(C)C)nn(C)c1N(C)C	-5.91
CN(C)C(CNC(=O)NCCS(C)(=O)=O)c1ccco1 (configuration not stated)	4.41
COc1ccc(C(C)NC(=O)Nc2nnc(C)s2)c(OC)c1 (configuration not stated)	9.12
COC(=O)N1CCC(NC(=O)Cn2cc(C)c3ccccc32)CC1	-2.37
CN(Cc1ccc(Cl)s1)C(=O)COc1cccc(C(N)=O)c1	-2.83
COCCOCC(=O)Nc1cc(C)ccc1F	3.91
CC(C)c1ccc(C(=O)N2CCOCC2CC(=O)c2ccco2)cn1 (configuration not stated)	6.93
CC(C)NC(=O)c1nnn(-c2cccc(F)c2)c1C1CC1	-0.0198
Cc1cc(C)c(C(=O)N2CCOC(c3cccs3)C2)c(=O)[nH]1 (configuration not stated)	-1.29
Cn1c(SCC(O)COCc2ccc(Cl)cc2)nnc1C1CC1 (configuration not stated)	14
Cc1ccc(N2CCCC(NC(=O)CCc3ccccn3)C2=O)cc1 (configuration not stated)	-2.16
O=C(NCCc1cccs1)N1CCCC1CCCO (configuration not stated)	5.82
CS(=O)(=O)CCCSc1n[nH]c(-c2ccc3c(c2)CCC3)n1	-0.0422

SMILES	cytotoxicity at 10 µM [%]
CC(NC(=O)N1CCNC(=O)CC1)c1ccc(OC(F)F)cc1 (configuration not stated)	11.6
O=C(c1cnns1)N1CCN(Cc2ccc(F)cc2Cl)CC1	-127
O=C(NCCNc1cnccn1)NCC1CCS(=O)(=O)C1 (configuration not stated)	-1.68
Cc1ccc(F)c(C(=O)Nc2c(C(N)=O)n[nH]c2C)c1	-0.587
CN1CC(C(=O)NCc2ccc(Br)cc2F)CC1=O (configuration not stated)	9.01
Cc1ccn(-c2ccc(NCc3ccccc3F)nn2)n1	3.66
CCC1CCCCN1C(=O)c1ccc2[nH]nnc2c1 (configuration not stated)	-10.7
CCOC(C)c1nc(CN2CCC(CNC(C)=O)CC2)cs1 (configuration not stated)	-15
CN(C)S(=O)(=O)N1CCCC1CC(=O)c1cccs1 (configuration not stated)	-9.44
CC(C)OCCOCc1cccc(NC(=O)NCc2ccncc2)c1	-12
COc1c(C2CCCN2C(=O)c2ccc(Cl)o2)c(C)nn1C (configuration not stated)	-10.4
c1cnc(N2CCOCC3(CCN(c4cnccn4)CC3)C2)nc1	-103
COCC(=O)N1CCN(CC2CC2)c2ncccc2C1	-100
COc1ccccc1OC1CCN(c2nc(N)nc3[nH]cnc23)CC1	2.94
Cc1cc(N(C)Cc2ncc[nH]2)nc(-c2cccnc2)n1	4.37
Cc1cc(-c2ccc(C(C)N3CCCCC3)cc2)cnc1N (configuration not stated)	-3.44
COc1cccc(F)c1-c1nc2c([nH]1)c(C1CC1)nn2C	0.271
CCOc1cccc(C(=O)N2CCCn3nc(CCC(=O)O)cc3C2)c1	-3.43
CN1CCN(C(=O)c2ccc3c(c2)nc(N2CCOCC2)n3C)CC1=O	1.22
CC(=O)N[C@@H]1CN(Cc2nccn2C)C[C@H]1c1ccc(C)cc1	14.1
Cc1ccc(-c2nc(CN3CCOCS3(=O)=O)c(C)o2)cc1	-0.724

SMILES	cytotoxicity at 10 µM [%]
CC(C)c1noc(-c2ccc(NCc3noc(C(C)C)n3)nc2)n1	-6.49
CCc1ccc(CNC(=O)CCc2nnc(-c3ccc(C)s3)o2)nc1	-3.65
O=C(C1CCC1)N1CCN(Cc2ccsc2)[C@H]2CS(=O)(=O)C[C@H]21	-12
CCC1CN(C(=O)c2ccc(Cl)cc2O)CCN1C(C)C (configuration not stated)	-15.5
Cc1ncsc1-c1nnc(C2CCN(CC3CCCCC3)CC2)o1	1.59
Cc1c[nH]nc1C1CCCCN1C(=O)Cn1cc(Cl)cn1 (configuration not stated)	4.11
COc1cccc(OCC(=O)NS(=O)(=O)c2cccnc2)c1	-12.1
NC(=O)c1cnn2c1NCC(CNCCOc1ccccc1)C2 (configuration not stated)	-11.4
CC(C(=O)N1CCOCC1)n1cncn1 (configuration not stated)	-1.45
Cc1noc(C(C)C)c1C(=O)NCCCOC(C)C	-9.83
Cc1ccc([C@]2(O)CC[C@H]3CN(Cc4ccccc4F)C[C@H]32)nc1	-12.8
CCN1CCn2c(C)cnc2C12CCN(C(=O)N(C)C)CC2	4.91
COc1ccc(CN2C[C@H]3CN(c4cncnc4)C(=O)[C@H]3C2)cc1	4.74
c1ccc(CN2CCCn3nnc(CNc4ncccn4)c3C2)nc1	-3.29
CCN1CCn2cc(CNC(=O)c3cnn(C)c3)nc2C1	8.88
Cc1cccc(CN2C(=O)CC[C@H]3[C@@H]2CCN3CC(=O)N(C)C)n1	-71.7
Cc1nc(Cn2c3c(ccc2=O)CCN(CC2CCC2)CC3)cs1	5.1
CNC(=O)N1CC[C@H]2N(C)CC[C@@]2(C(=O)N2CCOCC2)CC1	-2.72
CCn1cc2c(n1)CN(S(=O)(=O)c1cn(C)cn1)CC2COC (configuration not stated)	5.41
